From ChEMBL document CHEMBL1821604, “Anticancer activity and cDNA microarray studies of a (RS)-1,2,3,5-tetrahydro-4,1-benzoxazepine-3-yl]-6-chloro-9H-purine, and an acyclic (RS)-O,N-acetalic 6-chloro-7H-purine” (Eur J Med Chem, 2011) come the findings set out here.

Molecules are shown by their SMILES.

Common to all, as to assay type: functional
Experiment [1] deals with MCF7. Put plainly: Upregulation of ROS1 gene expression in human MCF7 cells at IC50 after 48 hrs by cDNA microarray technique relative to control.
Experiment [2] deals with MCF7. Put plainly: Down regulation of CORO2B gene expression in human MCF7 cells at IC50 after 48 hrs by cDNA microarray technique relative to control. A digest of the protocol: (§1)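 8 × 10⁶ cells exposed 48 h to compound at its IC50 concentration; total RNA isolated with trizol/chloroform and RNeasy columns including on-column DNase step; RNA quantified by OD 260/280; DMSO-treated cultures as control.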

For experiment [3], the system named is MCF7. Briefly: Upregulation of FGD3 gene expression in human MCF7 cells at IC50 after 48 hrs by cDNA microarray technique relative to control.
The subject of experiment [4] is HT-29. Briefly: Down regulation of LIN28 gene expression in human HT-29 cells at IC50 after 48 hrs by cDNA microarray technique relative to control. A digest of the protocol:
(§2)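 Cells (8 × 10⁶) were cultured in DMEM with 10% heat-inactivated FBS at 37 °C under 5% CO₂. They were exposed for 48 h to compound at its IC₅₀, with DMSO-treated parallel cultures as controls (final DMSO ≤0.1% v/v). Total RNA was isolated by trizol/chloroform phase separation, RNeasy column cleanup and on-column DNase, then quantified by OD260/OD280. Expression was profiled by cDNA microarray relative to control.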

For experiment [5], the system named is HT-29. Put plainly: Upregulation of NAV1 gene expression in human HT-29 cells at IC50 after 48 hrs by cDNA microarray technique relative to control.
Experiment [6] has as its system HT-29. Put plainly: Down regulation of HTN1 gene expression in human HT-29 cells at IC50 after 48 hrs by cDNA microarray technique relative to control. A digest of the protocol:
as §2

The subject of experiment [7] is HT-29. Briefly: Down regulation of MGC35130 gene expression in human HT-29 cells at IC50 after 48 hrs by cDNA microarray technique relative to control.
Experiment [8] has as its system MCF7. Briefly: Down regulation of ATP1B4 gene expression in human MCF7 cells at IC50 after 48 hrs by cDNA microarray technique relative to control. A digest of the protocol: as §1
Experiment [9] concerns HT-29. Briefly: Down regulation of TMEM27 gene expression in human HT-29 cells at IC50 after 48 hrs by cDNA microarray technique relative to control.
In experiment [10] the test system is MCF7. Briefly: Down regulation of ADAMTS3 gene expression in human MCF7 cells at IC50 after 48 hrs by cDNA microarray technique relative to control. An outline of the steps:
as §1

The test system of experiment [11] is MCF7. Put plainly: Down regulation of ZNF189 gene expression in human MCF7 cells at IC50 after 48 hrs by cDNA microarray technique relative to control.
The test system of experiment [12] is HT-29. Briefly: Down regulation of IL12RB2 gene expression in human HT-29 cells at IC50 after 48 hrs by cDNA microarray technique relative to control. A digest of the protocol:
as §2

Experiment [13] concerns MCF7. Put plainly: Down regulation of BDKRB1 gene expression in human MCF7 cells at IC50 after 48 hrs by cDNA microarray technique relative to control. A digest of the protocol:
as §1

In experiment [14] the test system is MCF7. Briefly: Down regulation of MGC42090 gene expression in human MCF7 cells at IC50 after 48 hrs by cDNA microarray technique relative to control.
Experiment [15] has as its system MCF7. Put plainly: Down regulation of TGM4 gene expression in human MCF7 cells at IC50 after 48 hrs by cDNA microarray technique relative to control.
In experiment [16] the test system is HT-29. Briefly: Down regulation of NBEA gene expression in human HT-29 cells at IC50 after 48 hrs by cDNA microarray technique relative to control.
Experiment [17] has as its system MCF7. Briefly: Down regulation of CD72 gene expression in human MCF7 cells at IC50 after 48 hrs by cDNA microarray technique relative to control. An outline of the steps:
as §1

In experiment [18] the test system is MCF7. Briefly: Upregulation of KIAA1277 gene expression in human MCF7 cells at IC50 after 48 hrs by cDNA microarray technique relative to control.
The test system of experiment [19] is MCF7. Put plainly: Down regulation of AF147723 gene expression in human MCF7 cells at IC50 after 48 hrs by cDNA microarray technique relative to control. A digest of the protocol:
as §1

Experiment [20] has as its system HT-29. Put plainly: Down regulation of FLJ25476 gene expression in human HT-29 cells at IC50 after 48 hrs by cDNA microarray technique relative to control. A digest of the protocol: as §2
Experiment [21] relates to HT-29. Briefly: Down regulation of HAPLN3 gene expression in human HT-29 cells at IC50 after 48 hrs by cDNA microarray technique relative to control. An outline of the steps: as §2
The subject of experiment [22] is HT-29. Put plainly: Upregulation of IMP-1 gene expression in human HT-29 cells at IC50 after 48 hrs by cDNA microarray technique relative to control.
Experiment [23] relates to HT-29. Briefly: Down regulation of FLJ32871 gene expression in human HT-29 cells at IC50 after 48 hrs by cDNA microarray technique relative to control. A digest of the protocol: as §2
Experiment [24] has as its system MCF7. Briefly: Down regulation of SLC16A7 gene expression in human MCF7 cells at IC50 after 48 hrs by cDNA microarray technique relative to control.
Experiment [25] deals with HT-29. Put plainly: Upregulation of AVIL gene expression in human HT-29 cells at IC50 after 48 hrs by cDNA microarray technique relative to control.
Experiment [26] deals with HT-29. Briefly: Down regulation of ARPC4 gene expression in human HT-29 cells at IC50 after 48 hrs by cDNA microarray technique relative to control. An outline of the steps: as §1
Experiment [27] concerns MCF7. Put plainly: Upregulation of ZNF505 gene expression in human MCF7 cells at IC50 after 48 hrs by cDNA microarray technique relative to control.
Experiment [28] concerns MCF7. Briefly: Upregulation of ST3GAL1 gene expression in human MCF7 cells at IC50 after 48 hrs by cDNA microarray technique relative to control.
Experiment [29] has as its system HT-29. Briefly: Down regulation of TNPO1 gene expression in human HT-29 cells at IC50 after 48 hrs by cDNA microarray technique relative to control.
In experiment [30] the test system is HT-29. Put plainly: Down regulation of HIRA gene expression in human HT-29 cells at IC50 after 48 hrs by cDNA microarray technique relative to control. A digest of the protocol: as §2
Experiment [31] deals with HT-29. Briefly: Down regulation of ZNF482 gene expression in human HT-29 cells at IC50 after 48 hrs by cDNA microarray technique relative to control.
Experiment [32] deals with HT-29. Put plainly: Down regulation of PLCB4 gene expression in human HT-29 cells at IC50 after 48 hrs by cDNA microarray technique relative to control.
Experiment [33] concerns HT-29. Put plainly: Down regulation of ORM1 gene expression in human HT-29 cells at IC50 after 48 hrs by cDNA microarray technique relative to control.
Experiment [34] relates to MCF7. Put plainly: Upregulation of RHOH gene expression in human MCF7 cells at IC50 after 48 hrs by cDNA microarray technique relative to control.
The test system of experiment [35] is MCF7. Briefly: Down regulation of BIVM gene expression in human MCF7 cells at IC50 after 48 hrs by cDNA microarray technique relative to control. A digest of the protocol:
as §1

Experiment [36] relates to MCF7. Briefly: Upregulation of MYCN gene expression in human MCF7 cells at IC50 after 48 hrs by cDNA microarray technique relative to control.
Experiment [37] has as its system HT-29. Put plainly: Down regulation of ANXA6 gene expression in human HT-29 cells at IC50 after 48 hrs by cDNA microarray technique relative to control. An outline of the steps: as §1
Experiment [38] relates to HT-29. Briefly: Down regulation of IL26 gene expression in human HT-29 cells at IC50 after 48 hrs by cDNA microarray technique relative to control. A digest of the protocol:
as §2

As for `COC(CN(c1ccccc1CO)S(=O)(=O)c1ccccc1[N+](=O)[O-])n1cnc2ncnc(Cl)c21` (racemic), the “fold change (FC)” value was 2.59 in the experiment on MCF7 [1]; -2.01 in the experiment with MCF7 [2]; 2.16 with MCF7 [3]; -2.02 in the experiment with HT-29 [4]; 2.06 in the experiment with HT-29 [5]; -2.1 with HT-29 [6]. The “fold change (FC)” value is recorded as -2.05 in the experiment with HT-29 [7]; -2.07 with MCF7 [8]; -2.99 with HT-29 [9]; -2.06 in the experiment with MCF7 [10]; -2.17 with MCF7 [11]; -2.3 with HT-29 [12]. Besides, the “fold change (FC)” value in the experiment with MCF7 [13] is on record as -2.48; in the experiment with MCF7 [14] it was -2.03; with MCF7 [15], -2.58; with HT-29 [16], -2.89; in the experiment with MCF7 [17], -2.17; with MCF7 [18] it was 2.21. The “fold change (FC)” value with MCF7 [19] is -2.66; in the experiment with HT-29 [20], -2.11; with HT-29 [21], -2.64; with HT-29 [22], 2.88; with HT-29 [23], -2.51; in the experiment with MCF7 [24], -2.27. The “fold change (FC)” value with HT-29 [25] is given as 2.46.
As to `O=C(OCC1c2ccccc2-c2ccccc21)N1CC(n2cnc3c(Cl)ncnc32)OCc2ccccc21` (racemic), the “fold change (FC)” value in the experiment on HT-29 [26] is recorded as -2.07; with MCF7 [27] it was 5.62; in the experiment on MCF7 [28], 6.38; in the experiment on HT-29 [29], -2.5; in the experiment with HT-29 [30], -2.35; in the experiment on HT-29 [31], -2.28. Moreover, the “fold change (FC)” value is given as -2.11 with HT-29 [32]; -2.19 with HT-29 [33]; 2.2 in the experiment on MCF7 [34]; -2.05 in the experiment on MCF7 [35]; 2.98 in the experiment with MCF7 [36]; -2.27 in the experiment on HT-29 [37]. For the same compound, the “fold change (FC)” value in the experiment with HT-29 [38] is listed as -2.22.
